{"data": "Measured values pooled from the literature", "target": "Serine/threonine-protein kinase PAK 3 (PAK3, Homo sapiens, UniProt O75914)", "note": "Each line is one published result; the experiments were not run side by side."}
{"SMILES": "O=C(NCC1CCOCC1)c1n[nH]cc1NC(=O)c1c(F)cccc1F", "read-out": "binding", "technique": "competition with immobilised ligand", "tested at": "1 µM", "remaining binding": "100%"}
{"SMILES": "CC(=O)c1c(NS(C)(=O)=O)c2cc(-c3ccc(Cl)cc3)c(-c3ccc(Cl)cc3Cl)nc2n(C)c1=O", "read-out": "cell-free assay", "technique": "competition with immobilised ligand", "tested at": "1 µM", "remaining binding": "100%"}
{"SMILES": "c1cncc(-c2cccc(Nc3nccc(NC4CCCCC4)n3)c2)c1", "read-out": "binding", "technique": "competition with immobilised ligand", "tested at": "10 µM", "remaining binding": "38%"}
{"SMILES": "CN(C)c1nccc(-c2cnc3ncccn23)n1", "read-out": "binding", "tested at": "1 µM", "remaining binding": "100%"}
{"SMILES": "O=C(c1ccc(Nc2ncc(Cl)c(-c3cc4ccccc4s3)n2)cc1)N1CCC(N2CCCC2)CC1", "read-out": "binding", "technique": "competition with immobilised ligand", "tested at": "1 µM", "remaining binding": "8.4%"}
{"SMILES": "FC(F)(F)Oc1cccc(-c2cnc3ccc(-c4ccncc4)nn23)c1", "read-out": "cell-free assay", "technique": "competition with immobilised ligand", "tested at": "5 µM", "remaining binding": "100%"}
{"SMILES": "CC1CCCN1c1nccc(-c2cnn3ncccc23)n1 (centres unmarked)", "read-out": "binding", "tested at": "1 µM", "remaining binding": "100%"}
{"SMILES": "O=C(NCCCN1CCOCC1)c1ccc(Nc2ncc(Cl)c(-c3ccc(Cl)s3)n2)cc1", "read-out": "binding", "technique": "competition with immobilised ligand", "tested at": "1 µM", "remaining binding": "77%"}
{"SMILES": "CCS(=O)(=O)c1cc2cc(C[C@](O)(CC(C)(C)c3ccc(F)cc3C(N)=O)C(F)(F)F)[nH]c2cn1", "read-out": "cell-free assay", "technique": "competition with immobilised ligand", "tested at": "1 µM", "remaining binding": "100%"}
{"SMILES": "c1cnn2ncc(-c3ccnc(N4CCC45COC5)n3)c2c1", "read-out": "binding", "tested at": "1 µM", "remaining binding": "88%"}
{"SMILES": "CSc1cccnc1N1CCN(Cc2nc3ccccc3[nH]2)CC1", "read-out": "cell-free assay", "technique": "competition with immobilised ligand", "tested at": "1 µM", "remaining binding": "87%"}
{"SMILES": "O=C(c1ccc(Nc2nccc(-c3cc4ccccc4s3)n2)cc1)N1CCC(N2CCCC2)CC1", "read-out": "binding", "technique": "competition with immobilised ligand", "tested at": "1 µM", "remaining binding": "39%"}
{"SMILES": "CN([C@@H]1CCc2c(CC(=O)O)c3ccccc3n2C1)S(=O)(=O)c1ccc(F)cc1", "read-out": "cell-free assay", "technique": "competition with immobilised ligand", "tested at": "1 µM", "remaining binding": "98%"}
{"SMILES": "CN(C)c1nccc(-c2cnn3ncccc23)n1", "read-out": "binding", "tested at": "1 µM", "remaining binding": "100%"}
{"SMILES": "O=C1NC(c2ccccn2)Sc2ccccc21 (centres unmarked)", "read-out": "cell-free assay", "technique": "competition with immobilised ligand", "tested at": "1 µM", "remaining binding": "83%"}
{"SMILES": "Nc1ncc2c(n1)-c1c([nH]c3ccc(C#CC4CC4)cc13)CCCC2", "read-out": "binding", "technique": "competition with immobilised ligand", "tested at": "1 µM", "remaining binding": "90%"}
{"SMILES": "F[C@@H]1CCN(c2nccc(-c3cnn4ncccc34)n2)C1", "read-out": "binding", "tested at": "1 µM", "remaining binding": "100%"}
{"SMILES": "COc1cnc(Nc2cccc(S(N)(=O)=O)c2)nc1N1CCN(c2ccccc2)C(=O)C1", "read-out": "binding", "technique": "competition with immobilised ligand", "tested at": "1 µM", "remaining binding": "75%"}
{"SMILES": "COc1ccc2c(c1)O[C@H](c1ccc(OC)c(OC)c1)C[C@@H]2NC(=O)C1(c2ccc3c(c2)OC(F)(F)O3)CC1", "read-out": "cell-free assay", "technique": "competition with immobilised ligand", "tested at": "1 µM", "remaining binding": "100%"}
{"SMILES": "C[C@H]1CCN(c2nccc(-c3cnn4ncccc34)n2)C1", "read-out": "binding", "tested at": "1 µM", "remaining binding": "94%"}
